# Published values gathered from unrelated publications.
# Each line is one published result; the experiments were not run side by side.
# Target: Serine/threonine-protein kinase 32B (STK32B, Homo sapiens, UniProt Q9NY57)
SMILES,observed,technique,concentration,remaining binding [%]
COc1cnc(Nc2cccc(S(N)(=O)=O)c2)nc1N1CCN(c2ccccc2)CC1,binding,competition with immobilised ligand,1 µM,100
O=C(NCCCN1CCOCC1)c1ccc(Nc2ncc(Cl)c(-c3ccc(Cl)s3)n2)cc1,binding,competition with immobilised ligand,1 µM,100
C[C@@H](c1ccc(-n2cnc3c(N)ncnc32)cc1)N1CCc2nn(C)c(Cc3ccccc3)c2C1=O,binding,competition with immobilised ligand,0.1 µM,99
CO[C@@H](C)c1c(Nc2ccc([C@H](N(C)C(=O)C3CCS(=O)(=O)CC3)C(F)(F)F)cc2)cnc2cc(Cl)nn12,cell-free assay,competition with immobilised ligand,1 µM,89
O=C(NCCCN1CCOCC1)c1ccc(Nc2nccc(-c3cc4ccccc4s3)n2)cc1,binding,competition with immobilised ligand,1 µM,100
O=C(Nc1c[nH]nc1C(=O)NC1CCNCC1)c1cc(F)cc(F)c1,binding,competition with immobilised ligand,1 µM,57
CN(C)c1nccc(-c2cnn3ncccc23)n1,binding,,1 µM,100
Nc1ncc2c(n1)-c1c([nH]c3ccc(C#CC4CC4)cc13)CCCC2,binding,competition with immobilised ligand,1 µM,100
N[C@H]1CCN(c2nccc(-c3cnn4ncccc34)n2)C1,binding,,1 µM,100
O=C(c1ccc(Nc2ncc(Cl)c(-c3ccc(Cl)s3)n2)cc1)N1CCC(N2CCCC2)CC1,binding,competition with immobilised ligand,1 µM,100
O=C(Nc1cnc(Oc2ccc(F)cc2)nc1)N1CCc2ncccc2[C@@H]1c1ccc(F)cc1,cell-free assay,competition with immobilised ligand,1 µM,87
CCN1CCN(Cc2ccc(C(=O)Nc3ccc(C)c(Oc4ccc5c(c4)CC(=O)N5)c3)cc2C(F)(F)F)CC1,binding,competition with immobilised ligand,1 µM,92
CS(=O)(=O)N1CCCC(NC(=O)[C@H](CCC2CCCCC2)NC(=O)c2ccc(CNC(=O)c3cnc4ccccn34)cc2)C1 (stereo partly drawn),cell-free assay,competition with immobilised ligand,0.1 µM,93
C[C@@H]1CCN(c2nccc(-c3cnn4ncccc34)n2)C1,binding,,1 µM,89
CNC(=O)c1ccc(Nc2ncc(C(F)(F)F)c(NCc3nccnc3N(C)S(C)(=O)=O)n2)cc1,cell-free assay,competition with immobilised ligand,0.1 µM,97
Cc1cnn2ncc(-c3ccnc(N(C)C)n3)c2c1,binding,,1 µM,100
C[C@H](c1cccc(C#N)c1)n1cc(Cl)cc(C(N)=O)c1=N,cell-free assay,competition with immobilised ligand,1 µM,100
CN(C)c1nccc(-c2cnc3ncccn23)n1,binding,,1 µM,88
CNC(=O)[C@@H]1CC[C@@H](n2c(-c3ccc4cnccc4c3)nc3ccc(C(=O)NCc4cccc(C(N)=O)c4)cc32)C1,binding,competition with immobilised ligand,1 µM,100
F[C@@H]1CCN(c2nccc(-c3cnn4ncccc34)n2)C1,binding,,1 µM,100
Cc1c(NC(=O)c2cc(C(N)=O)nc3cc(F)ccc23)c(C(F)(F)F)nn1Cc1ccc(C#N)cc1,cell-free assay,competition with immobilised ligand,1 µM,100
